In article PMC7413308 (ARKIVOC : free online journal of organic chemistry, 2018):
“Also recorded” adds a separate entry of the source. Read-outs that look alike come from different tables or passages of the source.

Tests used:
[1] = In vitro microsomal stability of analogs; assay type: in vitro ADME, mouse; details: for half-life / remaining at 1 h / remaining at 2 h: mouse, liver microsomes; for remaining at 1 h / remaining at 2 h: Microsomal stability (MLM) % remaining
[2] = In vitro microsomal stability of analogs; assay type: in vitro ADME, human
HEPG2 (liver) cell line = assay: In vitro cytotoxicity, cell viability; assay type: cell-based; details: 48 h incubation, Cell-Titer Glo cell viability
[3] = system: HEK293 (kidney) cell line; assay: In vitro cytotoxicity, cell viability; assay type: cell-based; details: 48 h incubation, Cell-Titer Glo cell viability
mice [4] = assay: Sensorimotor coordination on rotating rod after oral gavage; assay type: in vivo; details: oral gavage 40 mg/kg, rotating rod max 3 minutes, three time-points
[5] = cited from earlier work
[6] = cited from earlier work; remark: listed apart in the source
Procognitive assay = assay type: in vivo; details: data only preliminary
rats [7] = details: cited from earlier work
[8] = In vitro liver microsomal stability; assay type: in vitro ADME, human; details: 4 μM compound, 37 °C, 30 minutes
[9] = In vitro liver microsomal stability; assay type: in vitro ADME, rat; details: 4 μM compound, 37 °C, 30 minutes
mice [10] = details: cited from earlier work
mice [11] = assay: 6 Hz electroshock seizure assay; assay type: in vivo; details: i.p. 150 mg/kg, various time points, 150 mg/kg
How it was run: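 Mice received the test compound i.p. at 100 or 150 mg/kg, depending on the compound. At various time points after dosing, a 6 Hz electroshock lasting 3 seconds was delivered through a corneal electrode. Each animal was then observed for convulsions and scored as protected or not.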

mice [12] = assay: Rotarod assay, i.p. dosing; assay type: in vivo; details: 100 mg/kg i.p., 30 minutes prior to testing, 6 rpm, n=8
How it was run: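 Mice (n=8) were given the test compound at 100 mg/kg ip 30 minutes before being placed on a rod rotating at 6 rpm for a 1-minute trial. Any mouse that fell 3 times during the trial was scored as toxic (ataxic or sedated).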

[13] = In vitro liver microsomal stability; assay type: in vitro ADME, dog; details: 4 μM compound, 37 °C, 30 minutes
[14] = In vitro liver microsomal stability; assay type: in vitro ADME, mouse; details: 4 μM compound, 37 °C, 30 minutes
rhesus monkeys = details: cited from earlier work
rats [15] = assay: Prepulse inhibition; assay type: in vivo; details: 30 mg/kg, IP, one hour before testing, PCP·HCl 1.5 mg/kg SC ten minutes prior to testing
How it was run: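 Rats received the test compound at 30 mg/kg ip one hour before testing, then PCP·HCl (1.5 mg/kg, sc) ten minutes before testing to disrupt PPI. Startle to an auditory stimulus was measured with a non-startling auditory prepulse at 5, 10 and 15 decibels. Results were expressed as mean (+SEM) percent prepulse inhibition and compared with PCP-treated controls given 0 mg/kg drug.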

[16] = MAM model of schizophrenia; cited from earlier work
[17] = footnote d: assessed at 1-hour incubation time
[18] = human, liver microsomes, Microsomal stability (HLM) % remaining, after 2 hr

SMILES	HEPG2 LD50 (HEPG2 (liver) cell line)	HEK293 LD50 [3]	Microsomal stability (MLM) % remaining ([1]; after 2 hr)	Effect on sensorimotor coordination (motor impairment, sedation/ataxia) (mice [4])	half-life [1]	half-life ([2]; human, liver microsomes)	remaining at 2 h ([1]; after 2 hr)	remaining at 2 h [2, 18]	also measured
C#Cc1ccc2c(c1)C(c1ccccc1F)=N[C@@H](C)c1c(C(=O)NC3CC3)ncn1-2 [8c, (S)-N-Cyclopropyl-8-ethynyl-6-(2-fluorophenyl)-4-methyl-4H-benzo[f]imidazo[1,5-a][1,4]diazepine-3-carbox-amide]	93.5 ± 5.7 µM	63.8 ± 3.0 µM							Microsomal stability (MLM) % remaining [1, 17]: 72.0 ± 0.3^d %; Microsomal stability (MLM) Half-life [1, 17]: 320 ± 34^d min; Microsomal stability (HLM) % remaining [2, 17]: 89.0 ± 0.4^d %; Microsomal stability (HLM) Half-life [2, 17]: 1625 ± 803^d min
C#Cc1ccc2c(c1)C(c1ccccc1F)=N[C@@H](C)c1c(C(=O)NC(C)C)ncn1-2 [8d, (S)-8-Ethynyl-6-(2-fluorophenyl)-N-isopropyl-4-methyl-4H-benzo[f]imidazo[1,5-a][1,4]diazepine-3-carboxa-mide]	56.9 ± 4.8 µM	80.2 ± 11.1 µM	75.0 ± 0.3%	did not show any motor impairment					Microsomal stability (HLM) % remaining ([2]; after 2 hr): 38.0 ± 0.5%; Microsomal stability (HLM) Half-life ([2]; after 2 hr): 107 ± 10 min
C#Cc1ccc2c(c1)C(c1ccccc1F)=N[C@@H](C)c1c(C(=O)NC(C)(C)C)ncn1-2 [8e, (S)-N-(tert-Butyl)-8-ethynyl-6-(2-fluorophenyl)-4-methyl-4H-benzo[f]imidazo[1,5-a][1,4]diazepine-3-carbox-amide]	43.4 ± 4.0 µM	33.6 ± 3.0 µM	52.0 ± 0.3%	did not show any motor impairment					Microsomal stability (MLM) Half-life ([1]; after 2 hr): 142 ± 9 min; Microsomal stability (HLM) % remaining ([2]; after 2 hr): 63.0 ± 0.3%; Microsomal stability (HLM) Half-life ([2]; after 2 hr): 205 ± 14 min
C#Cc1ccc2c(c1)C(c1ccccc1F)=N[C@@H](C)c1c(C(=O)N(C)C)ncn1-2 [8f, (S)-8-Ethynyl-6-(2-fluorophenyl)-N,N,4-trimethyl-4H-benzo[f]imidazo[1,5-a][1,4]diazepine-3-carboxamide]	>400 µM	>400 µM		only minor impairment	0.4 ± 0.0333 h	0.983 ± 0.0833 h			remaining at 1 h [1, 17]: 19 ± 0.9%; remaining at 1 h ([2]; human, liver microsomes, Microsomal stability (HLM) % remaining, footnote d: assessed at 1-hour incubation time): 41 ± 0.9%; Activity in procognitive assay [5]: procognitive (A++ and C++); Activity in antidepressant assay (forced swim test) [6]: active
C#Cc1ccc2c(c1)C(c1ccccc1F)=N[C@@H](C)c1c(-c3nc(C)no3)ncn1-2 [9a, (S)-5-(8-Ethynyl-6-(2-fluorophenyl)-4-methyl-4H-benzo[f]imidazo[1,5-a][1,4]diazepin-3-yl)-3-methyl-1,2,4-oxadiazole]		69.3 ± 2.3 µM		did not exhibit motor impairments			81 ± 0.4%	86 ± 0.3%	Procognitive effects in the Y-maze paradigm (Procognitive assay): procognitive effects (C+)
C#Cc1ccc2c(c1)C(c1ccccc1F)=N[C@@H](C)c1c(-c3nc(CC)no3)ncn1-2 [9b, (S)-3-Ethyl-5-(8-ethynyl-6-(2-fluorophenyl)-4-methyl-4H-benzo[f]imidazo[1,5-a][1,4]diazepin-3-yl)-1,2,4-oxadiazole]	35.1 ± 3.7 µM	46.9 ± 6.6 µM		exhibited no sensorimotor impairment	3.55 ± 0.283 h	9.38 ± 2.05 h	63 ± 0.3%	80 ± 0.4%	
C#Cc1ccc2c(c1)C(c1ccccc1F)=N[C@@H](C)c1c(-c3nc(C(C)C)no3)ncn1-2 [9c, (S)-5-(8-Ethynyl-6-(2-fluorophenyl)-4-methyl-4H-benzo[f]imidazo[1,5-a][1,4]diazepin-3-yl)-3-isopropyl-1,2,4-oxadiazole]	21.7 ± 1.8 µM	32.5 ± 7.6 µM		exhibited no sensorimotor impairment	8.33 ± 1.82 h	43.1 ± 32 h	79 ± 0.5%	91 ± 0.3%	
C#Cc1ccc2c(c1)C(c1ccccc1F)=N[C@H](C)c1c(C(=O)OCC)ncn1-2 [compound 1]									Anxiolytic effect (rats [7]): only a minimal anxiolytic effect; Liver microsomal stability (%-remaining) HLM [8]: 100%; Liver microsomal stability (%-remaining) HLM ([8]; listed as SH-053-2'F-R-CH3 (1)): 100.0%; Liver microsomal stability (%-remaining) RLM [9]: 5.4%; Anxiolytic and antidepressant effects after UCMS (mice [10]; female mice): exhibited anxiolytic and antidepressant effects; Anxiolytic and antidepressant effects after UCMS (mice [10]; male mice): very weak or none at all; Protection from 6 Hz electroshock-induced seizures (mice [11]): not effective at any time; also recorded: not able to protect mice from electroshock-induced seizures; Ataxia in rotarod assay (mice [12]): neither 1 nor 2 produced significant ataxia; Liver microsomal stability (%-remaining) DLM [13]: 90.3%; Liver microsomal stability (%-remaining) MLM [14]: 59.1%; Anxiolytic effect (rhesus monkeys): only a minimal anxiolytic effect; Reversal of PCP-induced PPI deficit (rats [15]): failed to reach a significant effect; also recorded: not 1 reversed the PPI deficits; Effect on amphetamine-induced hyperactivity of the dopamine system [16]: successfully alleviate the hyperactivity of the dopamine system induced by amphetamine
CCOC(=O)c1ncn2c1[C@H](C)N=C(c1ccccc1F)c1cc(C3CC3)ccc1-2 [compound 3, (S)-Ethyl-8-cyclopropyl-6-(2-fluorophenyl)-4-methyl-4H-benzo[f]imidazo[1,5-a][1,4]diazepine-3-carboxylate]	87.0 ± 6.6 µM	58.0 ± 6.0 µM			0.767 ± 0.05 h	< 0.0833 h	16 ± 0.4%		
C#Cc1ccc2c(c1)C(c1ccccc1F)=N[C@@H](C)c1c(C(=O)O)ncn1-2 [compound 6, (S)-8-Ethynyl-6-(2-fluorophenyl)-4-methyl-4H-benzo[f]imidazo[1,5-a][1,4]diazepine-3-carboxylic acid]	>400 µM	>400 µM			2.32 ± 0.183 h	5.97 ± 0.933 h		74 ± 0.4%	remaining at 1 h [1, 17]: 54 ± 0.3%
C#Cc1ccc2c(c1)C(c1ccccc1F)=N[C@@H](C)c1c(C(=O)SCC)ncn1-2 [compound 7, (S)-S-Ethyl-8-ethynyl-6-(2-fluorophenyl)-4-methyl-4H-benzo[f]imidazo[1,5-a][1,4]diazepine-3-carbothioate]	30.2 ± 9.7 µM	20.5 ± 4.7 µM	9.0 ± 0.5%						Microsomal stability (MLM) Half-life ([1]; after 2 hr): 46 ± 6 min; Microsomal stability (HLM) % remaining ([2]; after 2 hr): 28.0 ± 0.3%; Microsomal stability (HLM) Half-life ([2]; after 2 hr): 101 ± 19 min
C#Cc1ccc2c(c1)C(c1ccccc1F)=N[C@@H](C)c1c(C#N)ncn1-2 [compound 10, (S)-8-Ethynyl-6-(2-fluorophenyl)-4-methyl-4H-benzo[f]imidazo[1,5-a][1,4]diazepine-3-carbonitrile]	57.1 ± 5.6 µM	81.6 ± 6.7 µM	17.0 ± 0.6%		0.967 ± 0.1 h	0.683 ± 0.0833 h	16%	9 ± 0.3%	
